Among the data in ChEMBL document CHEMBL5357072, “Structural Modification of Noscapine via Photoredox/Nickel Dual Catalysis for the Discovery of S-Phase Arresting Agents” (ACS Med Chem Lett, 2024) are inhibition of growth values, retold here.

Holding throughout (type): functional
Settings in all cases: read-out: GI

Experiment [1] deals with U-251. Description: Antiproliferative activity against human U-251 cells assessed as cell growth inhibition at 10 uM incubated for 48 hrs by CCK8 assay relative to control. In short, it runs like this:
(§1)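 Single-concentration screen of six cancer cell lines. Cells were exposed to 10 μM compound and growth was measured by CCK-8 assay. Results are reported as inhibition rate at 10 μM.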

Experiment [2] deals with JeKo-1. Description: Antiproliferative activity against human JeKo-1 cells assessed as cell growth inhibition at 10 uM incubated for 48 hrs by CCK8 assay relative to control. In short, it runs like this: as §1
Experiment [3] has as its system A549. Briefly: Antiproliferative activity against human A549 cells assessed as cell growth inhibition at 10 uM incubated for 48 hrs by CCK8 assay relative to control. In short, it runs like this:
as §1
A general note: Formazan colour is commonly taken as a measure of viable cells.

Experiment [4] has as its system NB-4. Briefly: Antiproliferative activity against human NB4 cells assessed as cell growth inhibition at 10 uM incubated for 48 hrs by CCK8 assay relative to control. In short, it runs like this: as §1
The test system of experiment [5] is HeLa. Description: Antiproliferative activity against human HeLa cells assessed as cell growth inhibition at 10 uM incubated for 48 hrs by CCK8 assay relative to control. In short, it runs like this:
as §1

In experiment [6] the test system is MOLM-13. Description: Antiproliferative activity against human MOLM-13 cells assessed as cell growth inhibition at 10 uM incubated for 48 hrs by CCK8 assay relative to control. In short, it runs like this: as §1

SMILES strings stand for the structures. Bounds are passed on as bounds.

As for `COc1ccc2c(c1OC)C(=O)O[C@@H]2[C@H]1c2c(c(CCCCCC#N)c3c(c2OC)OCO3)CCN1C(=O)OC(C)(C)C`, the inhibition of growth at 10 µM was 19.1% in experiment [1]; 19.9% in experiment [2]; < 5% in experiment [3]; 14.1% in experiment [4]; 16.1% in experiment [5]; 46.3% in experiment [6].

Regarding `COc1ccc2c(c1OC)C(=O)O[C@@H]2[C@H]1c2c(c(C3CC4CCC3C4)c3c(c2OC)OCO3)CCN1C(=O)OC(C)(C)C` (some centres not stated), the inhibition of growth at 10 µM is < 5% in experiment [1]; < 5% in experiment [2]; < 5% in experiment [3]; 15% in experiment [4]; < 5% in experiment [5]; 48.6% in experiment [6].

With `COc1ccc2c(c1OC)C(=O)O[C@@H]2[C@H]1c2c(c(C3CCCCCC3)c3c(c2OC)OCO3)CCN1C(=O)OC(C)(C)C`, the inhibition of growth at 10 µM in experiment [1] is 20.5%; in experiment [2], 10.3%; in experiment [3] it was < 5%; in experiment [4], < 5%; in experiment [5], < 5%; in experiment [6], 39.4%.

For the molecule `COc1ccc2c(c1OC)C(=O)O[C@@H]2[C@H]1c2c(c(CC3CCCN3C(=O)OC(C)(C)C)c3c(c2OC)OCO3)CCN1C(=O)OC(C)(C)C` (some centres not stated), the inhibition of growth at 10 µM was < 5% in experiment [1]; 15.7% in experiment [2]; < 5% in experiment [3]; 29.7% in experiment [4]; 8.57% in experiment [5]; 48.1% in experiment [6].

Regarding `COc1ccc2c(c1OC)C(=O)O[C@@H]2[C@H]1c2c(c(C3CCN(C(=O)OC(C)(C)C)C3)c3c(c2OC)OCO3)CCN1C(=O)OC(C)(C)C` (some centres not stated), the inhibition of growth at 10 µM in experiment [1] was < 5%; in experiment [2] it was 14.9%; in experiment [3], 17.7%; in experiment [4], 22.1%; in experiment [5], < 5%; in experiment [6], 54.8%.

For `COc1ccc2c(c1OC)C(=O)O[C@@H]2[C@H]1c2c(c(C3CCC(C)(C)CC3)c3c(c2OC)OCO3)CCN1C(=O)OC(C)(C)C`, the inhibition of growth at 10 µM in experiment [1] was < 5%; in experiment [2], 7.49%; in experiment [3] it was < 5%; in experiment [4] it was 29.6%; in experiment [5], < 5%; in experiment [6] it was 47.6%.

Take `COc1ccc2c(c1OC)C(=O)O[C@@H]2[C@H]1c2c(c(CCCNC(=O)OC(C)(C)C)c3c(c2OC)OCO3)CCN1C(=O)OC(C)(C)C`: the inhibition of growth at 10 µM in experiment [1] was < 5%; in experiment [2], 10.6%; in experiment [3] it was < 5%; in experiment [4] it was 28.9%; in experiment [5], < 5%; in experiment [6] it was 48.2%.

For the molecule `COc1ccc2c(c1OC)C(=O)O[C@@H]2[C@H]1c2c(c(CC[Si](C)(C)C)c3c(c2OC)OCO3)CCN1C(=O)OC(C)(C)C`, the inhibition of growth at 10 µM in experiment [1] was < 5%; in experiment [2], < 5%; in experiment [3], < 5%; in experiment [4], 21.9%; in experiment [5], < 5%; in experiment [6], 46.9%.

Regarding `COc1ccc2c(c1OC)C(=O)O[C@@H]2[C@H]1c2c(c(C34C[C@H]5C[C@H](C3)C[C@@H](C4)C5)c3c(c2OC)OCO3)CCN1C(=O)OC(C)(C)C`, the inhibition of growth at 10 µM in experiment [1] was < 5%; in experiment [2] it was < 5%; in experiment [3], < 5%; in experiment [4], < 5%; in experiment [5], < 5%; in experiment [6] it was 17.6%.

For the molecule `COc1ccc2c(c1OC)C(=O)O[C@@H]2[C@H]1c2c(c(CC3CC3)c3c(c2OC)OCO3)CCN1C(=O)OC(C)(C)C`, the inhibition of growth at 10 µM is < 5% in experiment [1]; < 5% in experiment [2]; < 5% in experiment [3]; 8.2% in experiment [4]; < 5% in experiment [5]; 43.6% in experiment [6].

Regarding `COc1ccc2c(c1OC)C(=O)O[C@@H]2[C@H]1c2c(c(CC3CN(C(=O)OC(C)(C)C)C3)c3c(c2OC)OCO3)CCN1C(=O)OC(C)(C)C`, the inhibition of growth at 10 µM in experiment [1] was < 5%; in experiment [2], 48%; in experiment [3], 10.6%; in experiment [4], 63.1%; in experiment [5], < 5%; in experiment [6], 59%.

Turning to `COc1ccc2c(c1OC)C(=O)O[C@@H]2[C@H]1c2c(c(C3CCN(C(=O)OC(C)(C)C)CC3)c3c(c2OC)OCO3)CCN1C(=O)OC(C)(C)C`, the inhibition of growth at 10 µM in experiment [1] was < 5%; in experiment [2], 22.3%; in experiment [3], 14.7%; in experiment [4] it was 21.2%; in experiment [5], 17.5%; in experiment [6], 62.9%.

Regarding `COc1ccc2c(c1OC)C(=O)O[C@@H]2[C@H]1c2c(c(C3CCCC3)c3c(c2OC)OCO3)CCN1C(=O)OC(C)(C)C`, the inhibition of growth at 10 µM in experiment [1] is < 5%; in experiment [2], 5.81%; in experiment [3], < 5%; in experiment [4], 11.6%; in experiment [5], < 5%; in experiment [6] it was 40%.

On to `CCOP(=O)(CCc1c2c(c(OC)c3c1OCO3)[C@H]([C@H]1OC(=O)c3c1ccc(OC)c3OC)N(C(=O)OC(C)(C)C)CC2)OCC`, for which the inhibition of growth at 10 µM was < 5% in experiment [1]; 12.1% in experiment [2]; < 5% in experiment [3]; 6.64% in experiment [4]; < 5% in experiment [5]; 31.1% in experiment [6].

Take `COc1ccc2c(c1OC)C(=O)O[C@@H]2[C@H]1c2c(c(CC3CCCO3)c3c(c2OC)OCO3)CCN1C(=O)OC(C)(C)C` (some centres not stated): the inhibition of growth at 10 µM in experiment [1] was 29.8%; in experiment [2], 15.6%; in experiment [3] it was < 5%; in experiment [4], 7.48%; in experiment [5], 24.7%; in experiment [6], 44.9%.

With `COc1ccc2c(c1OC)C(=O)O[C@@H]2[C@H]1c2c(c(C3CCCCC3)c3c(c2OC)OCO3)CCN1C(=O)OC(C)(C)C`, the inhibition of growth at 10 µM in experiment [1] was < 5%; in experiment [2], < 5%; in experiment [3], < 5%; in experiment [4], 6.53%; in experiment [5], < 5%; in experiment [6], 46.1%.

Consider `CCCCc1c2c(c(OC)c3c1OCO3)[C@H]([C@H]1OC(=O)c3c1ccc(OC)c3OC)N(C(=O)OC(C)(C)C)CC2`, for which the inhibition of growth at 10 µM is < 5% in experiment [1]; 11.4% in experiment [2]; < 5% in experiment [3]; 10% in experiment [4]; < 5% in experiment [5]; 48.6% in experiment [6].

As to `COc1ccc2c(c1OC)C(=O)O[C@@H]2[C@H]1c2c(c(C3CCC3)c3c(c2OC)OCO3)CCN1C(=O)OC(C)(C)C`, the inhibition of growth at 10 µM is < 5% in experiment [1]; < 5% in experiment [2]; < 5% in experiment [3]; 13.5% in experiment [4]; < 5% in experiment [5]; 40.4% in experiment [6].

As to `COc1ccc2c(c1OC)C(=O)O[C@@H]2[C@H]1c2c(c(CC3CCN(C(=O)OC(C)(C)C)CC3)c3c(c2OC)OCO3)CCN1C(=O)OC(C)(C)C`, the inhibition of growth at 10 µM in experiment [1] was < 5%; in experiment [2], 22.7%; in experiment [3], < 5%; in experiment [4], 37.3%; in experiment [5] it was < 5%; in experiment [6], 58.1%.

For the molecule `Nc1ccn([C@@H]2O[C@H](CO)[C@@H](O)C2(F)F)c(=O)n1` [GEMCITABINE], the inhibition of growth at 10 µM in experiment [1] stood at 69.7%; in experiment [2], 65.2%; in experiment [3], 62.3%; in experiment [4], 95.7%; in experiment [5], 61.4%; in experiment [6] it was 74.1%.

With `COc1ccc2c(c1OC)C(=O)O[C@@H]2[C@H]1c2c(c(CC3CCN(C(=O)OC(C)(C)C)C3)c3c(c2OC)OCO3)CCN1C(=O)OC(C)(C)C` (some centres not stated), the inhibition of growth at 10 µM in experiment [1] is < 5%; in experiment [2], 7.92%; in experiment [3], < 5%; in experiment [4] it was 23.2%; in experiment [5] it was < 5%; in experiment [6], 52.5%.

Take `COc1ccc2c(c1OC)C(=O)O[C@@H]2[C@H]1c2c(c(CCNC(=O)OC(C)(C)C)c3c(c2OC)OCO3)CCN1C(=O)OC(C)(C)C`: the inhibition of growth at 10 µM was < 5% in experiment [1]; 14% in experiment [2]; < 5% in experiment [3]; 29.9% in experiment [4]; < 5% in experiment [5]; 43.5% in experiment [6].
